Test system: not listed separately
Assay: Selectivity index, ratio of IC50 for CHO cells to IC50 for antiplasmodial activity against chloroquine-sensitive Plasmodium falciparum NF54
Type: toxicity
Settings: hamster, CHO cells (cytotoxicity) versus Plasmodium falciparum NF54; read-out: Ratio IC50
In short: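 CHO cytotoxicity measured by MTT colorimetric assay, using the antiplasmodial stock solutions. Six 10-fold dilutions in complete medium, 100 to 0.001 μg/ml, with emetine as reference. Triplicate on one occasion. IC50 from non-linear dose-response fit. NF54 IC50 came from the parasite lactate dehydrogenase assay. SI = IC50 CHO/IC50 NF54.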
Work on `C=CCN1C[C@@H](OCc2ccccc2)[C@@H](CNc2ccnc3cc(Cl)ccc23)C(C)(C)C1` (relative stereo) yielded a selectivity ratio of 10100.

Test system: Plasmodium falciparum
Assay: Resistance index, ratio of IC50 for antiplasmodial activity against chloroquine-resistant Plasmodium falciparum K1 to IC50 for antiplasmodial activity against chloroquine-sensitive Plasmodium falciparum NF54
Type: functional
Settings: not given
In short: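 Asexual blood-stage P. falciparum K1 and NF54 kept in continuous culture (modified Trager–Jensen). Growth read by parasite lactate dehydrogenase assay (modified Makler). Ten 2-fold dilutions in complete medium, from 10 μg/ml to 20 ng/ml (or 1 μg/ml to 2 ng/ml). Chloroquine as reference. Triplicate on one occasion. IC50s from non-linear dose-response fit. RI = IC50 K1/IC50 NF54.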
For `C=CCN1CCC(CNc2ccnc3cc(Cl)ccc23)C(C)(C)C1` (stereo not given), the “Ratio IC50” value was 1.7. With `C=CCN1C[C@@H](OCc2ccccc2)[C@@H](CNCc2cc3ccccc3nc2Cl)C(C)(C)C1` (relative stereo) the “Ratio IC50” value was 1.5. For `C=CCN1C[C@@H](OCc2ccccc2)[C@@H](CNCc2ccc3ccccc3n2)C(C)(C)C1` (relative stereo), the “Ratio IC50” value was 1.8. For `Oc1cccc2ccc(CNCC3CC4(c5ccccc5)CCN3C4)nc12` (mixture of isomers), the “Ratio IC50” value was 6.4. In the case of `c1ccc(C23CCN(C2)C(CNc2ccnc4ccccc24)C3)cc1` (mixture of isomers), the “Ratio IC50” value is reported as 1.5. In the case of `C=CCN1C[C@@H](OCc2ccccc2)[C@@H](CNc2ccnc3cc(Cl)ccc23)C(C)(C)C1` (relative stereo), the “Ratio IC50” value is reported as 2.2. For `Clc1ccc2c(NCC3CC4(c5ccccc5)CCN3C4)ccnc2c1` (mixture of isomers), the “Ratio IC50” value was 1.6. For `C=CCN1CCC(CNc2ccnc3ccccc23)C(C)(C)C1` (stereo not given), the “Ratio IC50” value was 0.3. With `C=CCN1C[C@@H](OCc2ccccc2)[C@@H](CNCc2ccnc3ccccc23)C(C)(C)C1` (relative stereo) the “Ratio IC50” value was 1.5.
